Measured values reported in ChEMBL document CHEMBL1268918, “1,3-Benzoxazole-4-carbonitrile as a novel antifungal scaffold of β-1,6-glucan synthesis inhibitors” (Bioorg Med Chem, 2010).
≈ marks a conversion by molar mass, not a printed value.

Legend:
Pichia kudriavzevii [1] = experiment: Antifungal activity against Candida krusei ATCC 44507 assessed as concentration required to 80% growth inhibition using alamar blue staining after 18 to 72 hrs by microdilution method; type: functional
Outline: (§1)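 Serial dilution in YPD medium (1% yeast extract, 2% peptone, […]), incubated at 37 °C. Inoculum was 1×10³–1×10⁴ cells/mL and incubation 18–72 h, both chosen per strain. MIC-1 is the lowest concentration giving 80% inhibition relative to a drug-free control.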

Candida albicans [2] = experiment: Antifungal activity against FLCZ-susceptible Candida albicans ATCC 90028 assessed as concentration required to 80% growth inhibition using alamar blue staining after 18 to 72 hrs by microdilution method; type: functional
Outline: (§2)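 Serial broth microdilution in YPD medium (1% yeast extract, 2% peptone, […]). Starting cell density (1 × 10³–1 × 10⁴ cells/mL) and incubation time (18–72 h) were set per strain by growth speed. MIC-1 is the lowest drug concentration giving 80% growth inhibition relative to the drug-free control.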

Candida tropicalis [3] = experiment: Antifungal activity against Candida tropicalis ATCC 44508 assessed as concentration required to 80% growth inhibition using alamar blue staining after 18 to 72 hrs by microdilution method; type: functional; outline: as §1
[4] = Solubility in water at pH 6.8; type: physicochemical
[5] = Octanol-phosphate buffer partition coefficient, log D of the compound at pH 7.4; type: physicochemical
Outline: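 Compound was shaken 30 min in equal volumes of n-octanol and phosphate-buffered saline at pH 7.4, then centrifuged at 3000 rpm for 10 min. Each layer was assayed by LC/MS, and log D was taken from the partition ratio.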

Candida albicans [6] = experiment: Antifungal activity against FLCZ-resistant Candida albicans ATCC MYA-573 assessed as concentration required to 80% growth inhibition using alamar blue staining after 18 to 72 hrs by microdilution method; type: functional; outline: as §2
Pichia kudriavzevii [7] = experiment: Antifungal activity against Candida krusei ATCC 44507 assessed as concentration required to 50% growth inhibition using alamar blue staining after 18 to 72 hrs by microdilution method; type: functional
Outline: (§3)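 Serial broth microdilution in RPMI 1640 with 0.165 M MOPS. Inoculum was 1×10³–1×10⁴ cells/mL and incubation ran 18–72 h, both set per strain by growth rate, at 30 °C. MIC-2 is the lowest drug concentration giving 50% growth inhibition versus a drug-free control.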

Candida tropicalis [8] = experiment: Antifungal activity against Candida tropicalis IAM 4965 assessed as concentration required to 50% growth inhibition using alamar blue staining after 18 to 72 hrs by microdilution method; type: functional; outline: as §3
Nakaseomyces glabratus [9] = experiment: Antifungal activity against Candida glabrata ATCC 48435 assessed as concentration required to 50% growth inhibition using alamar blue staining after 18 to 72 hrs by microdilution method; type: functional; outline: as §3
Candida albicans [10] = experiment: Antifungal activity against Candida albicans ATCC 24433 assessed as concentration required to 50% growth inhibition using alamar blue staining after 18 to 72 hrs by microdilution method; type: functional; outline: as §3
Saccharomyces cerevisiae = experiment: Antifungal activity against Saccharomyces cerevisiae YPH500 assessed as concentration required to 50% growth inhibition using alamar blue staining after 18 to 72 hrs by microdilution method; type: functional; outline: as §3
Nakaseomyces glabratus [11] = experiment: Antifungal activity against Candida glabrata ATCC 48435 assessed as concentration required to 80% growth inhibition using alamar blue staining after 18 to 72 hrs by microdilution method; type: functional; outline: as §1
[12] = Metabolic stability in human liver microsomes at 1 uM after 30 mins; type: ADME, Microsome; conditions: read-out: Stability
Outline: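 Compound was preincubated with human liver microsomes (0.5 mg/mL protein) in sodium phosphate buffer pH 7.4 for 20 min at 37 °C. NADPH started the reaction, and MeOH stopped it after 30 min. Samples were centrifuged at 4 °C, and parent loss was quantified by LC/MS/MS.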

| SMILES | MIC (Pichia kudriavzevii [1]) | MIC (Candida albicans [2]) | MIC (Candida tropicalis [3]) | solubility [4] | logD [5] | MIC (Candida albicans [6]) | MIC (Pichia kudriavzevii [7]) | MIC (Candida tropicalis [8]) | MIC (Nakaseomyces glabratus [9]) | MIC (Candida albicans [10]) | MIC (Saccharomyces cerevisiae) | MIC (Nakaseomyces glabratus [11]) | MIC (Candida tropicalis [3]; read-out: MIC) | remaining at 0.5 h, 1 µM [12] |
| --- | --- | --- | --- | --- | --- | --- | --- | --- | --- | --- | --- | --- | --- | --- |
| Cc1c(-c2ccccc2)c(N2CC[C@H](N(C)C)C2)c2oc(C3CCC3)nc2c1C#N | 0.5 µg/mL (≈ 1.25 µM) | 0.063 µg/mL (≈ 0.157 µM) | < 0.016 µg/mL | 7 µg/mL (≈ 17.5 µM) | 4.5 | 0.125 µg/mL (≈ 0.312 µM) |  |  |  |  |  |  |  |  |
| Cc1c(C#N)c2c(c(N3CC[C@H](N(C)C)C3)c1-c1ccccc1)OCC(C(C)(C)C)=N2 |  |  |  | 56 µg/mL (≈ 134 µM) | 4.4 |  | > 16 µg/mL | 16 µg/mL (≈ 38.4 µM) | 8 µg/mL (≈ 19.2 µM) | > 16 µg/mL | 8 µg/mL (≈ 19.2 µM) |  |  |  |
| OC(Cn1cncn1)(Cn1cncn1)c1ccc(F)cc1F [FLUCONAZOLE] | 32 µg/mL (≈ 104 µM) | 0.25 µg/mL (≈ 0.816 µM) |  | > 2000 µg/mL |  | > 128 µg/mL | 16 µg/mL (≈ 52.2 µM) | 0.25 µg/mL (≈ 0.816 µM) | 2 µg/mL (≈ 6.53 µM) | 0.25 µg/mL (≈ 0.816 µM) | 4 µg/mL (≈ 13.1 µM) | 16 µg/mL (≈ 52.2 µM) | 0.5 µg/mL (≈ 1.63 µM) |  |
| CN(C)[C@H]1CCN(c2c(-c3ccccc3)c3c(c4nc(C5CC5)oc24)C(=O)OC3)C1 | 2 µg/mL (≈ 4.96 µM) | 1 µg/mL (≈ 2.48 µM) |  | 310 µg/mL (≈ 768 µM) | 2.6 | 1 µg/mL (≈ 2.48 µM) |  |  |  |  |  | 0.25 µg/mL (≈ 0.62 µM) | 0.25 µg/mL (≈ 0.62 µM) |  |
| CN(C)[C@H]1CCN(c2c(-c3ccccc3)cc(C#N)c3oc(C(C)(C)C)cc23)C1 |  |  |  | < 2 µg/mL | 5.4 |  | > 4 µg/mL | 4 µg/mL (≈ 10.3 µM) | > 4 µg/mL | > 4 µg/mL | 2 µg/mL (≈ 5.16 µM) |  |  | 20% |
| Cc1c(-c2ccccc2)c(N2CC[C@H](N(C)C)C2)n2nc(C(C)(C)C)nc2c1C#N | 8 µg/mL (≈ 19.9 µM) | 0.25 µg/mL (≈ 0.621 µM) |  |  |  | 0.5 µg/mL (≈ 1.24 µM) | > 4 µg/mL | 0.25 µg/mL (≈ 0.621 µM) | 0.063 µg/mL (≈ 0.157 µM) | > 4 µg/mL | 0.063 µg/mL (≈ 0.157 µM) | 0.125 µg/mL (≈ 0.311 µM) | 0.125 µg/mL (≈ 0.311 µM) | 9% |
| Cc1c(-c2ccccc2)c(N2CC[C@H](N(C)C)C2)c2oc(C3CC3)nc2c1C#N | 0.125 µg/mL (≈ 0.323 µM) | 0.063 µg/mL (≈ 0.163 µM) |  | 10 µg/mL (≈ 25.9 µM) | 3.9 | 0.063 µg/mL (≈ 0.163 µM) |  |  |  |  |  | 0.032 µg/mL (≈ 0.0828 µM) | 0.032 µg/mL (≈ 0.0828 µM) |  |
| Cc1c(-c2ccccc2)c(N2CC[C@H](N(C)C)C2)c2oc(C(C)(C)C)nc2c1C#N.Cl | 2 µg/mL | 0.063 µg/mL |  | 5 µg/mL | 4.6 | 0.125 µg/mL | 4 µg/mL | 0.063 µg/mL | ≤ 0.016 µg/mL | 4 µg/mL | ≤ 0.016 µg/mL | 0.063 µg/mL | 0.032 µg/mL | 6% |
| Cc1nc2c(C#N)c(C)c(-c3ccccc3)c(N3CC[C@H](N(C)C)C3)c2o1 | 4 µg/mL (≈ 11.1 µM) | 2 µg/mL (≈ 5.55 µM) |  | 120 µg/mL (≈ 333 µM) | 3.3 | 2 µg/mL (≈ 5.55 µM) |  |  |  |  |  | 0.25 µg/mL (≈ 0.694 µM) | 0.25 µg/mL (≈ 0.694 µM) |  |
